Published values from different studies.
Each line is one published result; the experiments were not run side by side.
RPS6KA2 C-terminal kinase domain: Ribosomal protein S6 kinase alpha-2, C-terminal kinase domain (RPS6KA2, Homo sapiens, UniProt Q15349)
RPS6KA2: Ribosomal protein S6 kinase alpha-2 (RPS6KA2, Homo sapiens, UniProt Q15349)
RPS6KA2 N-terminal kinase domain: Ribosomal protein S6 kinase alpha-2, N-terminal kinase domain (RPS6KA2, Homo sapiens, UniProt Q15349)

SMILES	target	assay	conditions	quantity	result
O=C(O)[C@@H]1[C@@H](Cn2nnc3ccccc3c2=O)CC[C@H]1C(=O)c1ccc(OCCC2CCOCC2)cc1	RPS6KA2 C-terminal kinase domain	cell-free assay, competition with immobilised ligand	1 µM	remaining binding	100%
CCCOc1ccc(OC)c(F)c1C(=O)c1ccc(C(=O)N[C@@H]2CNC[C@H]2NC(=O)c2ccc3[nH]ncc3c2)cc1	RPS6KA2	enzyme activity, inhibitor	10 µM	remaining activity	6%
C[C@H]1CCN(c2nccc(-c3cnn4ncccc34)n2)C1	RPS6KA2 C-terminal kinase domain	binding, competition with immobilised ligand	1 µM	remaining binding	100%
Cn1cc(Cl)c2c(Oc3c(F)cc(Nc4cc(Cl)nc(N)n4)cc3F)ccnc21	RPS6KA2 N-terminal kinase domain	cell-free assay, competition with immobilised ligand	0.1 µM	remaining binding	95%
COc1cc(Cl)c(C(=O)N[C@@H](CN[C@H]2CC[C@@H](N)CC2)Cc2ccc(C#N)cc2)cc1-c1ccc(CN[C@H](C)c2ccc(C)cc2)o1	RPS6KA2	enzyme activity, inhibitor	1 µM	remaining activity	106%
CCCS(=O)(=O)Nc1ccc(F)c(C(=O)c2c[nH]c3ncc(-c4ccc(Cl)cc4)cc23)c1F	RPS6KA2	enzyme activity, inhibitor	1 µM	inhibition	< 10%
O=C(NC[C@@H]1[C@H]2CN(C(=O)OCc3cc(C(F)(F)F)cc(C(F)(F)F)c3)C[C@@H]12)c1ccc2[nH]nnc2c1	RPS6KA2 C-terminal kinase domain	cell-free assay, competition with immobilised ligand	1 µM	remaining binding	84%
CC(C)(C)c1nc(-c2cccc(NS(=O)(=O)c3c(F)cccc3F)c2F)c(-c2ccnc(N)n2)s1	RPS6KA2	enzyme activity, inhibitor, radiometric	1 µM	remaining activity	81%
CC1CCCN1c1nccc(-c2cnn3ncccc23)n1 (stereo not shown)	RPS6KA2 C-terminal kinase domain	binding, competition with immobilised ligand	1 µM	remaining binding	100%
Cc1cnc(NC2CCOCC2)nc1-n1cnc(C(=O)NC(CN)c2cc(F)cc(Cl)c2)c1 (stereo not shown)	RPS6KA2	enzyme activity, inhibitor, radiometric	1 µM	remaining activity	12%
CN(C)c1ncc(F)c(-c2cnn3ncccc23)n1	RPS6KA2 N-terminal kinase domain	binding, competition with immobilised ligand	1 µM	remaining binding	100%
Cc1ccc(Nc2nccc(N(C)c3ccc4c(C)n(C)nc4c3)n2)cc1S(N)(=O)=O	RPS6KA2	enzyme activity, inhibitor	10 µM	inhibition	64%
CN(C)C(=O)Cn1cc(-c2nc([C@@](C)(c3ccc(-c4cnc(N)nc4)cc3)C3CC3)no2)cn1	RPS6KA2 N-terminal kinase domain	cell-free assay, competition with immobilised ligand	1 µM	remaining binding	85%
CNCc1ccc(-c2cc(-c3nc(-c4ccc(S(=O)(=O)C(C)C)cc4)cnc3N)on2)cc1	RPS6KA2	enzyme activity, inhibitor	2 µM	inhibition	49%
CCCCN(CCCC)C(=O)CN1C[C@@H](c2cc(OC)c3c(c2)OCO3)[C@H](C(=O)O)[C@H]1CC(C)(C)CCC	RPS6KA2 C-terminal kinase domain	cell-free assay, competition with immobilised ligand	1 µM	remaining binding	90.2%
c1cnn2ncc(-c3ccnc(N4CCC45COC5)n3)c2c1	RPS6KA2 N-terminal kinase domain	binding, competition with immobilised ligand	1 µM	remaining binding	95%
CNC(=O)Nc1ccc2c(c1)[C@@]1(CC2)OC(=O)N(CC(=O)N(Cc2ccc(F)cc2)[C@@H](C)C(F)(F)F)C1=O	RPS6KA2 C-terminal kinase domain	cell-free assay, competition with immobilised ligand	1 µM	remaining binding	100%
Cc1cc(NC(=O)c2cccc3cc(-c4cccc5[nH]nc(N)c45)ccc23)ccc1F	RPS6KA2	enzyme activity, inhibitor	0.1 µM	activity vs control	95%
N[C@H]1CCN(c2nccc(-c3cnn4ncccc34)n2)C1	RPS6KA2 N-terminal kinase domain	binding, competition with immobilised ligand	1 µM	remaining binding	85%
FC(F)(F)c1ccc2c(c1)nc(-c1cccnc1)n2C1CC1	RPS6KA2 N-terminal kinase domain	cell-free assay, competition with immobilised ligand	1 µM	remaining binding	100%
Cc1ccc(C(=O)Nc2ccc(CN3CCN(C)CC3)c(C(F)(F)F)c2)cc1C#Cc1cnc2cccnn12	RPS6KA2	enzyme activity, inhibitor	23.5 nM	remaining activity	100%
CN(C)c1nccc(-c2cnn3ncccc23)n1	RPS6KA2 C-terminal kinase domain	binding, competition with immobilised ligand	1 µM	remaining binding	100%
COc1cc2ncnc(Nc3ccc(Oc4ccccc4)cc3C)c2cc1OC	RPS6KA2	enzyme activity, inhibitor	1 µM	inhibition	3%
COc1ccnn2ncc(-c3ccnc(N(C)C)n3)c12	RPS6KA2 N-terminal kinase domain	binding, competition with immobilised ligand	1 µM	remaining binding	74%
Nc1ncnc2occ(-c3ccc(NC(=O)Nc4cc(C(F)(F)F)ccc4F)cc3)c12	RPS6KA2 N-terminal kinase domain	cell-free assay, inhibitor	20 µM	remaining signal	0.6%
